Experimental data from ChEMBL document CHEMBL4680101, “Discovery and Optimization of Allosteric Inhibitors of Mutant Isocitrate Dehydrogenase 1 (R132H IDH1) Displaying Activity in Human Acute Myeloid Leukemia Cells” (J Med Chem, 2016).
Activity calls are given as the source filed them. No cut-off for these calls is given here.

Tests used:
Leukemic blast cell [1] = assay: Induction of myeloid differentiation in human primary AML blast cells from patient with wild type IDH1 assessed as up-regulation of CD11b at 1 times to 8 times IC50 incubated for 14 days by flow cytometry; assay type: functional, tissue-based; conditions: time 14.0 day
Procedure, shortened: (§1)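 Primary AML cells (≥80% blasts), 2 x 10^4 per condition in methylcellulose with cytokines (IL-3, IL-6, IL-11, FLT3L, SCF, TPO, G-CSF, EPO). Compound at 1x, 4x, 8x cellular IC50 or DMSO (1:1000), 14 days at 37 °C. Recovered cells stained for CD11b, CD15 and CD117, ≥30 min at 4 °C, read by flow cytometry.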

[2] = test system: Isocitrate dehydrogenase [NADP] cytoplasmic (Homo sapiens), O75874 [R132H]; assay: Allosteric inhibition of Myc-tagged IDH1 R132H mutant (unknown origin) expressed in human THP-1 cells assessed as inhibition of 2-HG production at >=10 uM incubated for 5 days in presence of doxycycline by LC-MS/MS analysis; assay type: cell-based; conditions: filed as negative allosteric modulator, dose microM >=10, time 5.0 day
Chain of Isocitrate dehydrogenase [NADP] cytoplasmic (Homo sapiens), O75874 [R132H] (O75874 whole entry R132H): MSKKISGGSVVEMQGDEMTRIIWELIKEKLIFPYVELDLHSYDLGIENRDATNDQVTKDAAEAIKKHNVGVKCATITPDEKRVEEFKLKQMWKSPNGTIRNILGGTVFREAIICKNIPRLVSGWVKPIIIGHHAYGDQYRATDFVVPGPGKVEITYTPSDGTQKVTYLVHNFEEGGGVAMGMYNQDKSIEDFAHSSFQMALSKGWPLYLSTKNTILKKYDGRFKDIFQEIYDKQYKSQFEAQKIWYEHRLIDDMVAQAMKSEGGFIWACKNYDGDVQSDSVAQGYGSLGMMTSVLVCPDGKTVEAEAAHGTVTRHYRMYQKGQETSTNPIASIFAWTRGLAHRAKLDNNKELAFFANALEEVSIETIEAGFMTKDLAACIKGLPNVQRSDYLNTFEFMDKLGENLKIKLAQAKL
Procedure, shortened: (§2)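 THP1 cells carrying doxycycline-inducible Myc-tagged IDH1 R132H (lentiviral, blasticidin-selected) cultured 5 days with doxycycline and compound. 2-HG measured by HILIC LC-MS/MS after solid-phase extraction, D3-2-HG internal standard, against a medium-spiked standard curve. Mean of two biological replicates.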

Leukemic blast cell [3] = assay: Induction of myeloid differentiation in human primary AML blast cells from patient with IDH1 R132H mutation assessed as down-regulation of CD117 at 1 times to 8 times IC50 incubated for 14 days by flow cytometry; assay type: functional, tissue-based; conditions: time 14.0 day; procedure, shortened: as §1
[4] = target: Isocitrate dehydrogenase [NADP] cytoplasmic (Homo sapiens, UniProt O75874, R132C); assay: Inhibition of IDH1 R132C mutant (unknown origin) using alpha-ketoglutarate and NADPH incubated for 30 mins by fluorescence based assay
Chain of Isocitrate dehydrogenase [NADP] cytoplasmic (Homo sapiens, UniProt O75874, R132C) (O75874 2-414 R132C limits assumed): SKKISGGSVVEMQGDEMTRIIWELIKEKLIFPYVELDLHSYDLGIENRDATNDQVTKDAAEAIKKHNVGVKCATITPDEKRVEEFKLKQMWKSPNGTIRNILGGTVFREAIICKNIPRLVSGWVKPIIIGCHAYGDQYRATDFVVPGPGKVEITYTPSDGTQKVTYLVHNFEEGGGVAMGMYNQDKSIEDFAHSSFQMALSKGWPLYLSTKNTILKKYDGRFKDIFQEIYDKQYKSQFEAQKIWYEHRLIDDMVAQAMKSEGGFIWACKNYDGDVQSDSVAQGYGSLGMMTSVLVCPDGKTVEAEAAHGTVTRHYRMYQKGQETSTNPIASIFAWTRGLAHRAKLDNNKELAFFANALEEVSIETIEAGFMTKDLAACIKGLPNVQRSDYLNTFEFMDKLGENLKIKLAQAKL
Procedure, shortened: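 IDH1 R132C (100 nM) in 20 mM Tris pH 7.5, 10 mM MgCl2, 150 mM NaCl, 0.03% BSA with 0.5 mM α-ketoglutarate and 50 µM NADPH. Reaction 30 min at 26 °C. NADPH consumption read via diaphorase/resazurin coupling, resorufin fluorescence Ex544/Em590.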

[5] = target: Isocitrate dehydrogenase [NADP] cytoplasmic (Homo sapiens, UniProt O75874); assay: Inhibition of wild type IDH1 (unknown origin) using isocitrate and NADP incubated for 30 mins by fluorescence based assay
Chain of Isocitrate dehydrogenase [NADP] cytoplasmic (Homo sapiens, UniProt O75874) (O75874 whole entry): as the sequence (O75874 whole entry R132H) above, with H132R counted along it

[6] = target: Glucose-6-phosphate 1-dehydrogenase (Homo sapiens, UniProt P11413); assay: Inhibition of wild type G6PD (unknown origin) using glucose-6-phosphate and NADP incubated for 30 mins by fluorescence based assay
Chain of Glucose-6-phosphate 1-dehydrogenase (P11413 whole entry): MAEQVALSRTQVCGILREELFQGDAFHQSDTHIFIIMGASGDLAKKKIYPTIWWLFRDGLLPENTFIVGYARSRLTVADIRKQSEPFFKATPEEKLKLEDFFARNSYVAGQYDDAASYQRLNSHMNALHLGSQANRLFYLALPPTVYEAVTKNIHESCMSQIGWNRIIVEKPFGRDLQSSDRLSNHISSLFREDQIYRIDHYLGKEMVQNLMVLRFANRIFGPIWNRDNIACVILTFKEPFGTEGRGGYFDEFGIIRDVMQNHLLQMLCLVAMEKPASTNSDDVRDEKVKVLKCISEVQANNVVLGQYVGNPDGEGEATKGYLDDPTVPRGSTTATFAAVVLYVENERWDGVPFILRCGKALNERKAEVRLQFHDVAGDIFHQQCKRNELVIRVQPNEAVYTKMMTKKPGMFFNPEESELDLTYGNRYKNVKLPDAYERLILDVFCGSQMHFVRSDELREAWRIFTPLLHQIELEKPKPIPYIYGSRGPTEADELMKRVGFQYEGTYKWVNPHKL

[7] = target: T1, Isocitrate dehydrogenase [NADP] cytoplasmic (Homo sapiens, UniProt O75874, R132H); assay: Allosteric inhibition of IDH1 R132H mutant (unknown origin) expressed in HEK293T cells assessed as reduction in 2-HG production incubated for 48 hrs by LC-MS/MS analysis; assay type: cell-based
Procedure, shortened: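 HEK293T cells reverse-transfected with pcDNA3.1 IDH1 R132H (Lipofectamine 2000), 6 h at 37 °C in 1% FBS plating medium, then assay medium. Compound added in DMSO (0.15% final), 48 h at 37 °C. Medium 2-HG quantified by HILIC LC-MS/MS with D3-2-HG internal standard, normalised to Hoechst nuclear count. Mean of two biological replicates.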
Target sequence in this assay (O75874 2-414 R132H limits assumed): as the sequence (O75874 2-414 R132C limits assumed) above, with C131H counted along it

THP-1 = assay: Effect on cell proliferation in human THP-1 cells; assay type: ADME, cell-based
Leukemic blast cell [8] = assay: Induction of myeloid differentiation in human primary AML blast cells from patient with IDH1 R132H mutation assessed as up-regulation of CD11b at 1 times to 8 times IC50 incubated for 14 days by flow cytometry; assay type: functional, tissue-based; conditions: time 14.0 day; procedure, shortened: as §1
Leukemic blast cell [9] = assay: Induction of myeloid differentiation in human primary AML blast cells from patient with IDH1 R132H mutation assessed as increase in clonogenic activity at 1 times to 8 times IC50 incubated for 14 days by cytospin based analysis; assay type: functional, tissue-based; conditions: time 14.0 day
Procedure, shortened: (§3)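 Primary AML cells (≥80% blasts) seeded at 2 x 10^4 per condition in cytokine-supplemented methylcellulose with compound or DMSO vehicle (1:1000), 37 °C, 5% CO2. Colonies scored and counted after 14 days, expressed relative to vehicle control. Three independent experiments, mean ± standard error.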

Leukemic blast cell [10] = assay: Induction of myeloid differentiation in human primary AML blast cells from patient with wild type IDH1 assessed as down-regulation of CD117 at 1 times to 8 times IC50 incubated for 14 days by flow cytometry; assay type: functional, tissue-based; conditions: time 14.0 day; procedure, shortened: as §1
Leukemic blast cell [11] = assay: Induction of myeloid differentiation in human primary AML blast cells from patient with IDH1 R132H mutation assessed as up-regulation of CD15 at 1 times to 8 times IC50 incubated for 14 days by flow cytometry; assay type: functional, tissue-based; conditions: time 14.0 day; procedure, shortened: as §1
[12] = target: T1, Isocitrate dehydrogenase [NADP] cytoplasmic; assay: (§4) Allosteric inhibition of Myc-tagged IDH1 R132H mutant (unknown origin) expressed in human THP-1 cells assessed as inhibition of 2-HG production incubated for 5 days in presence of doxycycline by LC-MS/MS analysis; assay type: cell-based; procedure, shortened: as §2
Target sequence in this assay (O75874 whole entry R132H): as the sequence (O75874 whole entry R132H) above

[13] = test system: Isocitrate dehydrogenase [NADP] cytoplasmic (Homo sapiens), O75874 [R132H]; assay: as §4; assay type: cell-based; conditions: filed as negative allosteric modulator, time 5.0 day; procedure, shortened: as §2
Leukemic blast cell [14] = assay: Induction of myeloid differentiation in human primary AML blast cells from patient with IDH1 R132H mutation assessed as induction of mature cellular morphology at 1 times to 8 times IC50 incubated for 14 days by cytospin based analysis; assay type: functional, tissue-based; conditions: time 14.0 day
Procedure, shortened: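 Primary IDH1 R132H AML cells in cytokine-supplemented methylcellulose with compound or DMSO vehicle for 14 days. Cells recovered by dilution in PBS and centrifugation, then examined on cytospin preparations for morphology.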

[15] = target: 11-beta-hydroxysteroid dehydrogenase 1 (Homo sapiens, UniProt P28845); assay: Inhibition of active recombinant human N-terminal His-tagged 11-betaHSD1 expressed in Escherichia coli using cortisone, NADPH and glucose-6-phosphate incubated for 2 hrs by glucose-6-phosphate dehydrogenase based coupled HTRF immuno-competitive assay
Chain of 11-beta-hydroxysteroid dehydrogenase 1 (P28845 whole entry): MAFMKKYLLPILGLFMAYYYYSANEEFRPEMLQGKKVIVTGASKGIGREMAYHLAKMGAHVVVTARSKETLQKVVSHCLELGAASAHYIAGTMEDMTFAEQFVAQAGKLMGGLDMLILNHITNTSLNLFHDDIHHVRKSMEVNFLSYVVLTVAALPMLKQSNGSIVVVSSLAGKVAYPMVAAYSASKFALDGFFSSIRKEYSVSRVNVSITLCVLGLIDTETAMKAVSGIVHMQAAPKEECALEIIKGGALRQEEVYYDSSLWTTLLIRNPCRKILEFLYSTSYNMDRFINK
Procedure, shortened: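 Coupled HTRF immuno-competitive assay: 11β-HSD1 (1.5 µg/ml) in 100 mM potassium phosphate pH 7.6 with 160 nM cortisone, 1 mM EDTA, 1 mM glucose-6-phosphate and 12.5 µg/ml G6PD, started with 0.1 mM NADPH. Reaction 30 min at 37 °C, stopped with glycyrrhetinic acid in cortisol-d2, then anti-cortisol cryptate for 2 h at room temperature. TR-FRET read-out.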

Leukemic blast cell [16] = assay: Induction of myeloid differentiation in human primary AML blast cells from patient with wild type IDH1 assessed as up-regulation of CD15 at 1 times to 8 times IC50 incubated for 14 days by flow cytometry; assay type: functional, tissue-based; conditions: time 14.0 day; procedure, shortened: as §1
[17] = target: T1, Isocitrate dehydrogenase [NADP] cytoplasmic; assay: Inhibition of IDH1 R132H mutant (unknown origin) using alpha-ketoglutarate and NADPH incubated for 60 mins by fluorescence based assay
Target sequence in this assay (O75874 2-414 R132H limits assumed): as the sequence (O75874 2-414 R132C limits assumed) above, with C131H counted along it

HeLa = assay: Cytotoxicity in human HeLa cells; assay type: cell-based
[18] = target: T2, Isocitrate dehydrogenase [NADP], mitochondrial (Homo sapiens, UniProt P48735); assay: Inhibition of wild type IDH2 (unknown origin) using isocitrate and NADP incubated for 60 mins by fluorescence based assay
T2 sequence (P48735 whole entry): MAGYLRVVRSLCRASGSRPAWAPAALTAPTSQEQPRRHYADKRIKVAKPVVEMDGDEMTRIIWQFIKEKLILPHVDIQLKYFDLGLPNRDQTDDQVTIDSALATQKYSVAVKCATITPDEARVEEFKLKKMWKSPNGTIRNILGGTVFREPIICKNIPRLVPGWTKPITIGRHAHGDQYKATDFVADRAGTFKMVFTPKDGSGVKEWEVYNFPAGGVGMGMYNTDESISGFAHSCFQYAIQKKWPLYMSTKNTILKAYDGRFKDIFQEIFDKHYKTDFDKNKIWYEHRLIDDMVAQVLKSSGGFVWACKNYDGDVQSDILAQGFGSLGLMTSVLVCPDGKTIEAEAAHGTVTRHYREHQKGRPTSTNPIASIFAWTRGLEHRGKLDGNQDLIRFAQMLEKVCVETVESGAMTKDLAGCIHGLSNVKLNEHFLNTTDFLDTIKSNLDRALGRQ

[19] = Effect on cell differentiation in human THP-1 cells; assay type: ADME, cell-based
Leukemic blast cell [20] = assay: Induction of myeloid differentiation in human primary AML blast cells from patient with wild type IDH1 assessed as increase in clonogenic activity at 1 times to 8 times IC50 incubated for 14 days by cytospin based analysis; assay type: functional, tissue-based; conditions: time 14.0 day; procedure, shortened: as §3

inhibition [2]: 100%
IC50 [4]: 470 nM
IC50 [5]: > 50000 nM
IC50 [6]: > 50000 nM
IC50 [7]: 2300 nM
IC50 [12]: 1900 nM
inhibition [13]: Dose-dependent effect
IC50 [15]: 9 nM
IC50 [17]: 270 nM
IC50 [18]: > 50000 nM
Compound: CC(C)CCOc1nc(N2C[C@@H]3[C@H](C2)[C@H]3C(=O)O)ccc1C(=O)NC1C2CC3CC1CC(O)(C3)C2 (some centres not stated)
Activity (Leukemic blast cell [1]): inactive
Activity (Leukemic blast cell [3]): Active
Activity (THP-1): Non-Toxic
Activity (Leukemic blast cell [8]): Active
Activity (Leukemic blast cell [9]): Active
Activity (Leukemic blast cell [10]): inactive
Activity (Leukemic blast cell [11]): Active
Activity (Leukemic blast cell [14]): Active
Activity (Leukemic blast cell [16]): inactive
IC50 (HeLa): > 30000 nM
Activity [19]: Non-Toxic
Activity (Leukemic blast cell [20]): inactive
